Shown is part of a subset that was picked to be rich in hits.
T cell HTS: modulators of CD8 T cell-vesicle binding, primary screen, mouse 2C CD8+ T cells, flow cytometry; 2C CD8+ T cell-vesicle binding; active compounds read low; response (vesicle binding), % at 7 µM; 330,000 tested, 0.068% active;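 active = response, share of CD8 T cells binding vesicles, and their 90th percentile fluorescence all below set limits, cut at about 80% in these data, passing the limit was not always enough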;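 also: values below 100% mean blocked vesicle binding to the CD8+ T cells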
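incubation = binding step 1.5 h, 37 °C, antibody labelling 20 min, ice | test system = 2C mouse CD8+ T cells | read-out basis = percent CD8+ FL2 mean versus row control | controls = Peptide-free naked vesicles (low) and QL9 vesicles with 0.7% DMSO vehicle (high) | detection = flow cytometry of vesicle-bound cells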
Glyco luc inh: increase of ERlucT glycosylation luciferase signal, primary screen, N-linked glycosylation inhibitor project, D54 ERlucT cells, luminescence, set 2. D54 ERlucT glycosylation luciferase reporter, 24 h; percent of 100 nM tunicamycin response. reporter increase, % at 12.5 µM. 360,000 tested, 0.23% active. AID 588692, 2011;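 active = mean luciferase reporter signal, scaled so untreated is 0 and the glycosylation-blocking control 100, at or above a set limit in every replicate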;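 also: luciferase carries N-glycosylation sites so blocking glycosylation raises the light; 0% = median of neutral control wells and 100% = median of 100 nM tunicamycin wells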
ALR inh: inhibitors of human ALR sulfhydryl oxidase, primary screen, biochemical, H2O2 detection, HRP-luminol luminescence, single point; 290,000 tested, 3.8% active; inhibition, % (test concentration not listed); purified ALR, DTT oxidation;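 active = mean replicate inhibition above about 79%, with every replicate also reaching it, limit read from the data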
Target sequence (P55789 whole entry, looked up): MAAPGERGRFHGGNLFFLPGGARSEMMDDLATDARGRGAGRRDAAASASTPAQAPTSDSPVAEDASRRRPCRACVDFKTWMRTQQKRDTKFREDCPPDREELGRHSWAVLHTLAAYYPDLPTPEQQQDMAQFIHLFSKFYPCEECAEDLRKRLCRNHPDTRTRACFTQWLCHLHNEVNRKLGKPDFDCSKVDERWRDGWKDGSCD
* hit, by the source's call.

Screening COC(=O)[C@H](Cc1ccccc1)NC(=O)N1CCN(c2ccc(F)cc2)CC1 returned T cell HTS 105.3, Glyco luc inh 2.9 and ALR inh 98.4*.
`COc1cc(/C=C(/C(=O)c2cccs2)c2nc3ccccc3[nH]2)cc(OC)c1O` gave T cell HTS 123.3, Glyco luc inh 16.2 and ALR inh 99.7*.
For CN(C)Cc1c(O)ccc2c3c(c(=O)oc12)CCCCC3 the results were T cell HTS 199.2, Glyco luc inh 1.2 and ALR inh 89.8*.
Screening COCCNC(=O)C1CCCN(C(=O)c2ccc3ccccc3n2)CC1 (stereo not drawn) returned Glyco luc inh 0.6.
Screening C=COCCNC(=S)Nc1cccc(Cl)c1 returned Glyco luc inh -2.1 and ALR inh -12.6.
`Cc1nc2ncnn2c(N2CCCC(C(=O)Nc3ccc4c(c3)CCC4)C2)c1C` (stereo not drawn) gave T cell HTS 166.3, Glyco luc inh 1.2 and ALR inh 91.6*.
NS(=O)(=O)c1ccc(NC(=S)NC(=O)c2ccc(Br)o2)cc1 was read as T cell HTS 147.3, Glyco luc inh 0.3 and ALR inh -3.6.
Screening Cc1ccc(/C=C/C(=O)Nc2sc3c(c2C#N)CCCC3)o1 returned T cell HTS 508.3, Glyco luc inh 1.4 and ALR inh 93.3*.
Screening COc1cc(N=Nc2c(C)n(C)n(-c3ccccc3)c2=O)ccc1N returned T cell HTS 303.1, Glyco luc inh 1.9 and ALR inh 98.5*.
For COCC(=O)Nc1nc2ccccc2s1 the results were T cell HTS 257.6, Glyco luc inh 1.1 and ALR inh 0.9.
Screening COc1ccc(CNC(=O)COC(=O)c2ccc(F)c(S(=O)(=O)N3CCOCC3)c2)cc1 returned T cell HTS 388.2, Glyco luc inh 0.2 and ALR inh -3.1.
For COc1ccc(NC(=O)c2ccccc2NC(=O)c2ccco2)c(OC)c1 the results were T cell HTS 357.2, Glyco luc inh 2.6 and ALR inh 0.4.
For COc1cc(/C=C2/SC(=S)N(c3c(C)n(C)n(-c4ccccc4)c3=O)C2=O)ccc1O the results were T cell HTS 160.7, Glyco luc inh 2.6 and ALR inh 89.7*.
Screening COc1cc(Cn2c(-c3ccc(O)c(OC)c3)nc3ccccc32)ccc1O returned T cell HTS 103.9, Glyco luc inh 3.7 and ALR inh 99.2*.
`Fc1ccc(Nc2c(-c3ccco3)nc3ccccn23)cc1` gave T cell HTS 328.0 and Glyco luc inh -0.3.
Screening O=C(CC12CC3CC(CC(C3)C1)C2)NCc1ccc(F)cc1 returned T cell HTS 179.0, Glyco luc inh -0.2 and ALR inh -2.3.
`Cc1nc(N)sc1-c1csc(Nc2cccc(C(=O)O)c2)n1` gave T cell HTS 153.2, Glyco luc inh -3.4 and ALR inh 2.7.
Screening c1ccc(-c2nc(CSc3nnnn3-c3ccccc3)cs2)cc1 returned T cell HTS 358.6, Glyco luc inh -2.3 and ALR inh -1.3.
CC(O)(c1ccc(F)c(F)c1)c1nc(-c2cnc3ccccc3c2)cs1 (stereo not drawn) was read as Glyco luc inh 0.9.
CC1C(C)N(C(=O)CCCl)c2ccccc2N1C(=O)CCCl (stereo not drawn) was read as Glyco luc inh -0.1.
For Cc1cccc(C(=O)NNC2=C(C(=O)C(F)(F)F)CCC2)c1O the results were T cell HTS 258.6, Glyco luc inh 4.9 and ALR inh 97.3*.
`CCCc1nc2nc(C)c(NS(=O)(=O)c3ccc(CC(C)C)cc3)c(=O)n2[nH]1` gave T cell HTS 236.9, Glyco luc inh 2.4 and ALR inh 16.6.
Screening O=C(Nc1cccc([N+](=O)[O-])c1)c1ccc2ccccc2c1O returned T cell HTS 84.8 and Glyco luc inh -4.4.
`Nc1nc(SCC(=O)Nc2cccc([N+](=O)[O-])c2)n[nH]1` gave T cell HTS 171.4, Glyco luc inh -0.6 and ALR inh 22.3.
Screening O=C(Nc1ccncc1)c1ccc2c(c1)OCCO2 returned T cell HTS 207.7, Glyco luc inh -0.4 and ALR inh -6.5.
For Cc1c[n+]([O-])cc(C)c1[N+](=O)[O-] the results were Glyco luc inh 0.5.
`COc1ccc(C(=O)NC2CCCCC2)cc1OC1CCN(C(C)C)CC1` gave T cell HTS 360.8, Glyco luc inh -1.8 and ALR inh 0.1.
For COc1ccc(C(C)=O)cc1CSCCC(=O)O the results were T cell HTS 288.4, Glyco luc inh 0.8 and ALR inh 98.3*.
`O=C1CC(c2cccs2)c2ccc3ccccc3c2N1` (stereo not drawn) gave T cell HTS 419.0, Glyco luc inh 1.9 and ALR inh -167.2.
`CCOCCCNS(=O)(=O)c1ccc(NC(=O)c2ccc(OC)c([N+](=O)[O-])c2)cc1` gave T cell HTS 254.7, Glyco luc inh 0.4 and ALR inh 2.4.
Screening NS(=O)(=O)c1ccc(NC(=S)NCC2CCCO2)cc1 (stereo not drawn) returned T cell HTS 983.2, Glyco luc inh 0.7 and ALR inh 0.6.
For CCN(CC)C(=O)[C@H]1CC(CC(=O)NCCc2ccccn2)C(=O)N2CCc3c([nH]c4ccccc34)[C@]12C (stereo partly drawn) the results were T cell HTS 200.8, Glyco luc inh 2.2 and ALR inh 3.4.
Screening O=C(NNC1=C(C(=O)C(F)(F)F)CCC1)c1cccc(O)c1 returned T cell HTS 221.7, Glyco luc inh 8.8 and ALR inh 52.5.
CC1(C)Cc2c(C#N)c(NCC3CCCO3)nc(-c3ccco3)c2CO1 (stereo not drawn) was read as T cell HTS 184.9, Glyco luc inh 1.9 and ALR inh 4.8.
`Cc1cccc(OCc2nnc(SCC(=O)N(C)C3CCCCC3)o2)c1` gave Glyco luc inh -0.2.
O=C(COc1ccc(Cl)cc1)Nc1ncc([N+](=O)[O-])s1 was read as Glyco luc inh -8.6.
Screening O=C(Oc1ccccc1)N1CCN(c2ccccc2F)CC1 returned T cell HTS 181.1, Glyco luc inh -0.8 and ALR inh -4.8.
For COc1c(F)c(F)c(C(=O)O)c(Nc2ccc(C)cc2C)c1F the results were T cell HTS 341.9, Glyco luc inh 0.8 and ALR inh 96.9*.
Screening Fc1ccccc1-c1nnc2ccc3ccccc3n12 returned T cell HTS 536.4, Glyco luc inh 0.3 and ALR inh -1.9.
For CCCCNc1cc(NC(C)=O)cc2cc(OC)c(OC)cc12 the results were T cell HTS 199.1, Glyco luc inh 6.5 and ALR inh 98.9*.
Nn1c(SCc2cccc3ccccc23)nnc1-c1ccco1 was read as T cell HTS 680.0, Glyco luc inh 6.6 and ALR inh 99.1*.
Screening Cc1nn2c(=O)cc(CSCC(=O)Nc3ccccc3F)nc2s1 returned T cell HTS 285.0, Glyco luc inh 3.6 and ALR inh -8.3.
